Columns and labels:
Acylcarnitine hydrolase = biological target: T1, Acylcarnitine hydrolase (Mus musculus, UniProt Q91WG0); experiment: Inhibition of carboxylesterase in murine liver microsomes.; parameters: species or system Microsome
T1 sequence (Q91WG0 whole entry): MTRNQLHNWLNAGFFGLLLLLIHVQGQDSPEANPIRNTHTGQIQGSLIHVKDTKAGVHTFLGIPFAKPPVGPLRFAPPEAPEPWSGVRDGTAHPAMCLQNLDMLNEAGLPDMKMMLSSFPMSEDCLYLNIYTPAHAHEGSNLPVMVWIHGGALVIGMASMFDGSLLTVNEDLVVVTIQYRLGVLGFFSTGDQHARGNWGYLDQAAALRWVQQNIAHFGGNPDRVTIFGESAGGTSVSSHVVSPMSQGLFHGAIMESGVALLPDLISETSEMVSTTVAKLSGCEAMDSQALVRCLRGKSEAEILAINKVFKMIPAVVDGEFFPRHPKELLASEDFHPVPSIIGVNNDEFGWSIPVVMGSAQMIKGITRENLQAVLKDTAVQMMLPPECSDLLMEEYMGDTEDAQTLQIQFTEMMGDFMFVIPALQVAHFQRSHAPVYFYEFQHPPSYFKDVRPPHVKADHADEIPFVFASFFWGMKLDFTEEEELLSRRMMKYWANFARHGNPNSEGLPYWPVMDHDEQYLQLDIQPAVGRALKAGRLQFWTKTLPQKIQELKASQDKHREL
In short: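 Liver microsomes from male Swiss-Webster mice (differential centrifugation, 100000g pellets), solubilized in 1% n-octyl-β-D-glucopyranoside, then dialyzed 48 h at 4 °C to remove it; 0.88 μg protein per well. Assay in 0.1 M sodium phosphate pH 7.4 at 30 °C: 5 min inhibitor preincubation (ethanol ≤1%), 0.5 mM p-nitrophenyl acetate, 405 nm.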

Liver carboxylesterase = biological target: T2, Liver carboxylesterase (Sus scrofa, UniProt Q29550); experiment: In vitro inhibition of porcine carboxylesterase.
T2 sequence (Q29550 whole entry): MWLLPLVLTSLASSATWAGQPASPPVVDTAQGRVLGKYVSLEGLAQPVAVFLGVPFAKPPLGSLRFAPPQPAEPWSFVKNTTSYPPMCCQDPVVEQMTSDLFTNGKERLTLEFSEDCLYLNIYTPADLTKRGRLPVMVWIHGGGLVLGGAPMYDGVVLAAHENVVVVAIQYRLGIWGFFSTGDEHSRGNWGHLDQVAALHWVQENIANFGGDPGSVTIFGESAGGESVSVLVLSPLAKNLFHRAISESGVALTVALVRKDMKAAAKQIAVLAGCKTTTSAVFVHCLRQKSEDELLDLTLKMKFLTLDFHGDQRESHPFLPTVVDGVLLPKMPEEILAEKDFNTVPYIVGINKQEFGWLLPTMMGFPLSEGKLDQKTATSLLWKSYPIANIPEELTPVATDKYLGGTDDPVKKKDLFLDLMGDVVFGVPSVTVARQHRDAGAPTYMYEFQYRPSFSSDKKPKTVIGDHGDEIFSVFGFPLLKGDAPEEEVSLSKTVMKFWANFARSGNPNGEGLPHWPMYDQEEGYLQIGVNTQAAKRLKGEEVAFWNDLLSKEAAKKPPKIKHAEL

Cocaine esterase = biological target: T3, Cocaine esterase (Homo sapiens, UniProt O00748); experiment: In vitro inhibition of carboxylesterase in human liver microsomes.; parameters: species or system Microsome
T3 sequence (O00748 whole entry): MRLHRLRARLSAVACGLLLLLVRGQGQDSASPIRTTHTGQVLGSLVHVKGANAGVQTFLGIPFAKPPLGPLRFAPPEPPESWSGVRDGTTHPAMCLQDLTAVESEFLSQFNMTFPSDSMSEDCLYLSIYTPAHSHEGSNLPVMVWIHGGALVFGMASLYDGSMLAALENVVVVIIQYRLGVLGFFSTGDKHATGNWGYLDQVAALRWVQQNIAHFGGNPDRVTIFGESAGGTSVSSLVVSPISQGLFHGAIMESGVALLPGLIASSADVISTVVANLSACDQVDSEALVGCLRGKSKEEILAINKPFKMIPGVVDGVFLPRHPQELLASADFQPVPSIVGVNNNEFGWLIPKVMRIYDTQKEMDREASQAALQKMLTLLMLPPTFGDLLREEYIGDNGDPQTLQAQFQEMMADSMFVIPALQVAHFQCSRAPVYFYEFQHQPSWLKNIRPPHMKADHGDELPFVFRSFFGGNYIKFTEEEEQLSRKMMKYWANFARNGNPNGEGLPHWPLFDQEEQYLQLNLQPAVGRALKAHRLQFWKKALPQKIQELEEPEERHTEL

CCCCCCS(=O)(=O)CC(=O)C(F)(F)F
IC50 (Acylcarnitine hydrolase): 0.447 µM | IC50 (Liver carboxylesterase): 0.676 µM

CCCCCCSCC(=O)C(F)(F)F
IC50 (Acylcarnitine hydrolase): 0.0126 µM | IC50 (Liver carboxylesterase): 0.00832 µM

CCCCCC[S+]([O-])CC(=O)C(F)(F)F (stereo not given)
IC50 (Acylcarnitine hydrolase): 0.447 µM | -Log IC50 (Cocaine esterase): 6.51 | IC50 (Liver carboxylesterase): 0.17 µM

CCCCCCOCC(C)=O
IC50 (Acylcarnitine hydrolase): 427 µM | IC50 (Liver carboxylesterase): 257 µM

CCCCCCCCC(=O)C(F)(F)F
IC50 (Acylcarnitine hydrolase): 38 µM | -Log IC50 (Cocaine esterase): 5.36 | IC50 (Liver carboxylesterase): 21.4 µM

CCCCCC[Se](=O)(=O)CC(=O)C(F)(F)F
IC50 (Acylcarnitine hydrolase): 0.0132 µM | IC50 (Liver carboxylesterase): 0.0105 µM

CCCCCC[Se](=O)(=O)CC(C)=O
IC50 (Acylcarnitine hydrolase): 112 µM

CCCCCCCCC(=O)CF
IC50 (Acylcarnitine hydrolase): 1780 µM | -Log IC50 (Cocaine esterase): 3.85 | IC50 (Liver carboxylesterase): 851 µM

CCCCCCCC(F)(F)C(=O)C(F)(F)F
IC50 (Acylcarnitine hydrolase): 0.162 µM | IC50 (Liver carboxylesterase): 0.115 µM

CCCCCC[Se](=O)CC(C)=O (stereo not given)
IC50 (Acylcarnitine hydrolase): 15.8 µM | -Log IC50 (Cocaine esterase): 5.69 | IC50 (Liver carboxylesterase): 9.33 µM

CCCCCC[Se]CC(C)=O
IC50 (Acylcarnitine hydrolase): 302 µM | IC50 (Liver carboxylesterase): 155 µM

CCCCCC/C=C/C(=O)C(F)(F)F
IC50 (Acylcarnitine hydrolase): 14800 µM | IC50 (Liver carboxylesterase): 6460 µM

CCCCCCS(=O)(=O)CC(C)=O
IC50 (Acylcarnitine hydrolase): 479 µM | IC50 (Liver carboxylesterase): 110 µM

CCCCCC[Se]CC(=O)C(F)(F)F
IC50 (Acylcarnitine hydrolase): 0.575 µM | IC50 (Liver carboxylesterase): 0.38 µM

CCCCCCOCC(=O)C(F)(F)F
IC50 (Acylcarnitine hydrolase): 0.12 µM | IC50 (Liver carboxylesterase): 0.0437 µM

CCCCCCSCC(C)=O
IC50 (Acylcarnitine hydrolase): 955 µM | IC50 (Liver carboxylesterase): 977 µM

CCCCCCCCC(C)=O [2-DECANONE]
IC50 (Liver carboxylesterase): 67600 µM

CCCCCC[Se](=O)CC(=O)C(F)(F)F (stereo not given)
IC50 (Acylcarnitine hydrolase): 0.000501 µM | IC50 (Liver carboxylesterase): 0.000457 µM

CCCCCCNCC(=O)C(F)(F)F
IC50 (Acylcarnitine hydrolase): 0.0224 µM | IC50 (Liver carboxylesterase): 0.017 µM

CCCCCCCCC(=O)C(F)F
IC50 (Acylcarnitine hydrolase): 44.7 µM | -Log IC50 (Cocaine esterase): 5.3 | IC50 (Liver carboxylesterase): 24.5 µM

CCCCCCC#CC(=O)C(F)(F)F
IC50 (Acylcarnitine hydrolase): 2040 µM | IC50 (Liver carboxylesterase): 955 µM

— ChEMBL document CHEMBL1135680, “Use of ab initio calculations to predict the biological potency of carboxylesterase inhibitors” (J Med Chem, 2002)
